ChEMBL document CHEMBL4002556, “Acetophenone Monomers from Acronychia trifoliolata” (J Nat Prod, 2016)

Tests used:
Assay type in all cases: functional, cell-based
[1] = tested on: MDA-MB-231; experiment: Cytotoxicity against human MDA-MB-231 cells assessed as growth inhibition after 48 hrs by SRB assay; details: MDA-MB-231, 48 h
How it was run: (§1)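 Sulforhodamine B (SRB) read-out of antiproliferative effect. IC50 is the concentration giving 50% reduction relative to untreated cells, determined separately for each cell line.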

[2] = tested on: MCF7; experiment: Cytotoxicity against human MCF7 cells assessed as growth inhibition after 48 hrs by SRB assay; details: MCF7, 48 h
[3] = tested on: A549; experiment: Cytotoxicity against human A549 cells assessed as growth inhibition after 48 hrs by SRB assay; details: A549, 48 h; how it was run: as §1
[4] = Cytotoxicity against human KBVIN cells assessed as growth inhibition after 48 hrs by SRB assay; how it was run: as §1
[5] = tested on: KB; experiment: Cytotoxicity against human KB cells assessed as growth inhibition after 48 hrs by SRB assay; how it was run: as §1

Compound | IC50 [1] [µM] | IC50 [2] [µM] | IC50 [3] [µM] | IC50 [4] [µM] | IC50 [5] [µM]
COc1c2c(c(CC=C(C)C)c(O)c1C(C)=O)OC(C(C)(C)O)C2 (stereo not drawn) | > 40 | > 40 | > 40 | > 40 | > 40
COc1c(CC=C(C)C)c(O)c2c(c1C(C)=O)OC(C)(C)C(O)C2 (stereo not drawn) | > 40 | > 40 | > 40 | > 40 | > 40
COc1c2c(c(CC=C(C)C)c(O)c1C(C)=O)OC(C)(C)C(O)C2 (stereo not drawn) | > 40 | 30.8 | 26.6 | 19.2 | 25.6
COc1c2c(c(CCC(C)C)c(O)c1C(C)=O)OC(C)(C)C(O)C2 (stereo not drawn) | 22.6 | 19.4 | 19.9 | 16.2 | 20.4
COc1c(CC=C(C)C)c2c(c(O)c1C(C)=O)CC(O)C(C)(C)O2 (stereo not drawn) | > 40 | > 40 | > 40 | 39.7 | 38.5
COc1c(CC=C(C)C)c2c(c(O)c1C(C)=O)CC(C(C)(C)O)O2 (stereo not drawn) | > 40 | > 40 | > 40 | > 40 | > 40
CC(=O)O[C@H]1C(=O)[C@@]2(C)[C@H]([C@H](OC(=O)c3ccccc3)[C@]3(O)C[C@H](OC(=O)[C@H](O)[C@@H](NC(=O)c4ccccc4)c4ccccc4)C(C)=C1C3(C)C)[C@]1(OC(C)=O)CO[C@@H]1C[C@@H]2O [PACLITAXEL] | – | – | 0.00099 | 1.9 | 0.0008
